Screening data deposited in PubChem BioAssay by Broad Institute.
Only some compounds are listed: those with a hit (about 3.1% of all), similar ones and a draw of the others.
PAX8 reporter – inhibitors of PAX8-driven TPO luciferase reporter, primary screen, RMG-I cells, single concentration. SteadyGlo, 24 h. inhibition, % at 12.6 µM. 360,000 compounds, 1.2% hits;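 active means mean replicate inhibition at least 60% with every replicate also reaching 60%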;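 further: luciferase light reporting Pax8 driven TPO promoter activity; plate controls were median of neutral control wells for no effect and mitoxantrone controls for full effect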
EWS-Fli inh – EWS/Fli-driven NR0B1 reporter inhibitors, primary screen, A673 cells, NR0B1 luciferase, luminescence, MLPCN library. AID 651661, 2012. 350,000 compounds, 0.67% hits. viability-normalised. inhibition, % at 12.6 µM;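 active means mean inhibition of at least 50% after viability correction, with every replicate also passing that limit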;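 further: firefly luciferase signal divided by Alamar Blue viability fluorescence both relative to DMSO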
PGC1a acetyl inh – inhibitors of PGC1a acetylation signal, primary screen, cell-based, U2OS, AlphaScreen, inhibitor mode; AlphaScreen anti-acetyl-lysine; with virally co-expressed GCN5 acetyltransferase; inhibition, % at 15.6 µM; 350,000 compounds, 0.17% hits; AID 651687, 2012;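 active means every replicate shows inhibition of at least 40%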;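 further: 0% = neutral control wells and 100% = positive control wells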
HIV Env fusion – inhibitors of HIV-1 Env-driven cell-cell fusion, primary screen, HeLa-JRFL effector, CEM21 target cells, luciferase. inhibition, % at 12.3 µM. 360,000 compounds, 1.1% hits. AID 651610, 2012;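 active means mean replicate inhibition score of at least 50 and every replicate individually at or above 50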;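 further: 0% = plate neutral controls and 100% = maraviroc near 300 nM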
FGF22 binding – binders of human FGF22 protein, primary screen, FGF22 synaptogenesis inhibitor project, biophysical, thermal shift, single point. recombinant FGF22 thermal shift, SYPRO orange fluorescence; percent of sucrose octasulfate shift, DMSO zero. activity (Tm shift, normalised), % at 9.99 µM. AID 651658, 2012. 340,000 compounds, 1.5% hits. Fibroblast growth factor 22 (Homo sapiens), Q9HCT0;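 active means mean Tm shift, scaled 0 neutral to 100 positive control, at about 1.3% or above, every replicate too, limit read from the data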
Target sequence (Q9HCT0 whole entry, looked up): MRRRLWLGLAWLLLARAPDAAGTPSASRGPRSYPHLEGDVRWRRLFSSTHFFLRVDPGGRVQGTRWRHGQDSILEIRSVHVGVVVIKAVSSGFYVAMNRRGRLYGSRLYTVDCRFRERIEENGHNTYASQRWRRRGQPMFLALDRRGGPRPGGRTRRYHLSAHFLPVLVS
FN deposition inh – inhibitors of fibronectin matrix deposition, primary screen, AH1F cells, Alexa488-fibronectin fluorescence, plate reader; AH1F fibroblasts, overnight; inhibition, % at 12.6 µM; 350,000 compounds, 0.086% hits;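 active means mean inhibition across replicates of 30% or more, regardless of how many single replicates reach that level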;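 further: positive control wells lacked labelled fibronectin entirely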
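Material: AH1F fibroblasts assembling fluorescent fibronectin matrix; amount: 10000 AH1F cells/well; medium: DMEM, 2% serum; reagent: Alexa488-fibronectin, 24 nM final in well; dosing: single compound dose, delivered by pin transfer; incubation: 1 h adhesion, overnight exposure; detection: fluorescence after three HBSS washes, excitation 485 nm, emission 525 nm; measure: fibronectin deposition inhibition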
An asterisk follows results filed as active; nt = no result given; [ ] = another dose, or the depositor's remark.

SMILES	PAX8 reporter	EWS-Fli inh	PGC1a acetyl inh	HIV Env fusion	FGF22 binding	FN deposition inh
CN(C)S(=O)(=O)n1cnc([C@H]2c3c(ncn3Cc3ccccc3)C[C@H]3COC(=O)[C@@H]32)c1	-14	-6	3	-3	0	10
CCOc1ccc(C(=O)N/N=C/c2ccc(-c3ccc(S(=O)(=O)Nc4ncccn4)cc3)o2)cc1	nt	nt	nt	8	nt	-15
O=C(Nc1cccc(F)c1)N[C@H]1CC[C@@H](CCNS(=O)(=O)c2cccc(Cl)c2)O[C@@H]1CO	-22	27	-2	-10[16.7 µM]	0	nt
COc1cc2c(cc1OC)C(=O)N1[C@H]3c4cc(C)ccc4OC[C@@H]3[C@H](c3ccccc3)[C@]1(C)C(=O)N2	-5	58*	-5	-43	0	8
CCOc1ccc(N(C)S(=O)(=O)c2ccc(-c3cc(C)no3)s2)cc1	24	55*	-20	2	0	0
O=S(=O)(c1ccccc1)[C@@]1(c2ccccc2)C[C@@H]2ON=C(c3cccc(Br)c3)[C@@H]2C1	42	18	-3	79*	0	11
COc1ccc2c(c1)[N+](C)(C)C(C)(C)C=C2C	5	17	nt	-6	43*	-16
COc1ccc(CN2C(=O)C(C)Nc3ncnc(N4CCOCC4)c32)cc1 (stereo unspecified)	69*	16	nt	-105	0	-2
CS(=O)(=O)N(Cc1ccccc1)c1ccc(C(=O)Nc2cccnc2)cc1	nt	nt	2	-19	nt	16
Cc1cc(Cl)ccc1OCC(=O)NCCOc1nc(N2CCOCC2)nc(N2CCOCC2)n1	23	nt	-20	94*	nt	29
S=C1NC2(CCCCCC2)NN1c1ccccc1	-4	-12	nt	55*	0	4
C[C@H](CO)N1C[C@H](C)[C@H](CN(C)S(=O)(=O)c2ccccc2)Oc2ccc(NS(=O)(=O)c3ccccc3)cc2C1=O	-14	-2	-24	0[16.7 µM]	0	nt
Cc1cc(C(=O)Nc2cccc3c2O[C@H](CN(C)Cc2ccc(-c4ccccc4)cc2)[C@H](C)CN([C@@H](C)CO)C3=O)n(C)n1	11	-7	2	nt	0	nt
COc1ccc(NS(=O)(=O)c2cc(C(=O)O)ccc2C)cc1	nt	0	-6	nt	0	nt
CC(C)Oc1ccccc1C1CC(=O)Nc2cc3c(cc21)OCCO3 (stereo unspecified)	80*	nt	-30	-32	nt	-4
C/C=C/c1ccc2c(c1)[C@@H]1[C@@H](CCN1C(=O)Cc1ccncc1)[C@@H](CO)N2C	14	2	9	nt	nt	-6
O=C(C[C@@H]1CC[C@@H](NC(=O)Nc2cc(F)ccc2F)[C@@H](CO)O1)Nc1ccc(-c2ccccc2)cc1	-3	15	4	18[16.7 µM]	1	6
Cc1cc(C)c(S(C)(=O)=O)c(N(C)NC(=O)c2c(F)cccc2F)n1	-1	9	5	6	0	-11
On1ccccc1=S	100*	52*	-9	-22	0	13
COC(=O)c1cnc(Oc2ccc(NC(=O)NC(=O)c3c(F)cccc3F)cc2)cc1C(F)(F)F	22	-2	7	18	0	-14
COc1ccc(S(=O)(=O)Nc2ccc3c(c2)C(=O)N([C@H](C)CO)C[C@H](C)[C@@H](CN(C)Cc2ccc4c(c2)OCO4)OCCCC[C@@H](C)O3)cc1	-3	5	5	-47[16.7 µM]	0	8
COc1ccc2c3c(n(C)c2c1)[C@@H](CO)N(C(=O)Nc1ccc(F)cc1)CC31CCN(S(=O)(=O)c2cccc(C)c2)CC1	81*	-1	-12	nt	nt	12
CCCN(C)C[C@@H]1OCCCC[C@H](C)Oc2ccc(NS(C)(=O)=O)cc2C(=O)N([C@@H](C)CO)C[C@H]1C	-13	2	-2	10[16.7 µM]	0	nt
